This is a sample that favours compounds with a hit; in the whole collection about 4.5% have one here.
XBP1 UPR activ – activators of adaptive XBP1 UPR arm, primary screen, cell-based, CHO-XBP1 luciferase reporter, luminescence, uHTS | actives 0.33% (n = 330,000) | activation, % at 20 µM | AID 463104, 2010 | IRE1-XBP1 UPR activation; percent of tunicamycin response, DMSO as zero;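 active = versus positive control, 20 µM dose yields 30% or more activation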
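Test system: CHO-XBP1 luciferase reporter cells | Buffer or medium: Serum-containing F12 medium, 10% FBS | Schedule: 6 h compound exposure at 37 °C, 5% CO2 | Detection: Steady-Glo luciferase glow luminescence, 10 min after reagent addition | Read-out basis: Activation, % of tunicamycin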
M18AAP inhibitor – PfM18AAP inhibitors, malaria aminopeptidase, primary screen, biochemical, QFRET, recombinant enzyme; inhibition, % at 7.35 µM; H-Glu-NHMec fluorogenic cleavage; actives 1.2% (n = 290,000); M18 aspartyl aminopeptidase (Plasmodium falciparum 3D7);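 active = inhibition above the campaign mean inhibition over all tested compounds plus 3 SD, cut at about 28% in these data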
NS3 helicase inh – inhibitors of HCV NS3 helicase, primary screen, biochemical, Cy5 molecular beacon fluorescence | Hepatitis C virus NS3 helicase | NS3 helicase DNA unwinding | inhibition, % at 10.9 µM | actives 0.56% (n = 290,000) | AID 1800, 2009;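 active = inhibition above the mean of all tested compounds plus 3 SD, set per campaign, cut at about 35% in these data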
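Measured by: Cy5 fluorescence, 0 and 60 min reads / Assay system: NS3 helicase fragment of HCV / Control set: low DMSO, high thioflavine S at 110 µM / Times: 1 h reaction at 25 °C, ATP-initiated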
p97 ATPase inh – inhibitors of human p97 ATPase, primary screen, biochemical; Transitional endoplasmic reticulum ATPase (Homo sapiens), P55072; actives 0.42% (n = 220,000); inhibition, % at 8 µM; recombinant p97 ATPase, Kinase-Glo ATP luminescence, 3 h; AID 1481, 2009; in the data active = inhibition above about 15%
Target sequence (P55072 whole entry, looked up): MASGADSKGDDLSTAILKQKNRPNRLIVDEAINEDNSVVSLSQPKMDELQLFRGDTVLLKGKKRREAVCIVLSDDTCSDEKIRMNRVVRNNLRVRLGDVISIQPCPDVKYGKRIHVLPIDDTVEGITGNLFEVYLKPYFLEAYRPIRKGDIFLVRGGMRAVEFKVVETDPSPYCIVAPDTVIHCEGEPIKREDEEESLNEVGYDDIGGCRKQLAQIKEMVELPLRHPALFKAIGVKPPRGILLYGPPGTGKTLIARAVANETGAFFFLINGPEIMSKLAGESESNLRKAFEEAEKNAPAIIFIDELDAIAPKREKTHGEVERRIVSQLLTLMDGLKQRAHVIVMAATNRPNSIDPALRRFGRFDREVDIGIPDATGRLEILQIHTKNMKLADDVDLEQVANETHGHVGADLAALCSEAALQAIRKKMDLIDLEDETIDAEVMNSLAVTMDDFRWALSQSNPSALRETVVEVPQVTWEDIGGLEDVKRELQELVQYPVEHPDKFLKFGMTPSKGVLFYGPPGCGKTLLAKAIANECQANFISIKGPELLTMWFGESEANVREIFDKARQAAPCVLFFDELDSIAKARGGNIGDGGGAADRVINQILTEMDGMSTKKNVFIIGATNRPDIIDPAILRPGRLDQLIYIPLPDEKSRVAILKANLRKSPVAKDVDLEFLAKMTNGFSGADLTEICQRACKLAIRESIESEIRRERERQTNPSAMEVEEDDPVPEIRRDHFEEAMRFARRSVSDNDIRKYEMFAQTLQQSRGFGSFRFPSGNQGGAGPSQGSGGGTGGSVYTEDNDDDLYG
CHOP inhibitor – inhibitors of CHOP promoter induction, primary screen, cell-based, unfolded protein response, luciferase reporter. CHO-K1 CHOP-promoter luciferase, tunicamycin-induced, 15-18 h. actives 3.8% (n = 220,000). inhibition, % at 10 µM;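 active = compounds that reduced the stress-induced luciferase reporter signal by more than about 70% of percent inhibition, limit read from the data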
UPR CHOP act – activators of apoptotic CHOP UPR arm, primary screen, cell-based, CHO-CHOP luciferase reporter, luminescence, uHTS; UPR activation; percent of tunicamycin response over DMSO baseline; activation, % at 10 µM; actives 0.34% (n = 330,000); AID 449763, 2010;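 active = at 10 µM dose, activation of 40% or more, normalized to positive control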
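System: CHO-CHOP luciferase reporter cell line; amount: 500 cells/well; buffer or medium: F12 medium containing 10% fetal bovine serum; incubation: 6 h compound exposure at 37 °C after overnight seeding; measured by: luciferase luminescence after 10 min with Steady-Glo reagent; evaluation: % reporter activation, DMSO baseline versus tunicamycin full activation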
CHOP confirm – retest of CHOP induction inhibitors, confirmation, cell-based | CHO-CHOP promoter luciferase reporter, tunicamycin-induced, luminescence | actives 45% (n = 2,100) | inhibition, % at 10 µM | shares compounds with CHOP inhibitor;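 active = mean of three repeat readings of reporter signal inhibition above a set limit, cut at about 70% in these data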
Of the large screens only hits and unclear results are named; the others gave an inactive call (follow-up assays come after a bar, where shown).

O=C(On1c(-c2ccccc2)nc2ccccc2c1=O)c1ccco1	CHOP inhibitor 104.5 | CHOP confirm 116.3
Cc1ccc(N(c2ncnc(N)c2[N+](=O)[O-])C2CCCCC2)cc1	CHOP inhibitor 105.4 | CHOP confirm 99.7
COc1ccc2c(Cl)c(C(=O)N/N=C/c3ccc4c(c3)OCO4)sc2c1	CHOP inhibitor 107.3 | CHOP confirm inactive
COC(=O)c1[nH]c2c(c1C)C(=O)CC(c1cccc(OC)c1)C2 (centres undefined)	none (no result: p97 ATPase inh, CHOP inhibitor)
O=C(COc1ccc(Cl)cc1Cl)NN1C(=O)C2C3C=CC(C3)C2C1=O (centres undefined)	none
COC/C=C/C1=CC2=CC(=O)C(C)(OC(=O)C3CCCC3)C(=O)C2=CO1 (centres undefined)	CHOP inhibitor 99 (no result: M18AAP inhibitor, NS3 helicase inh, p97 ATPase inh) | CHOP confirm inactive
Cc1cc(C)c(C)c(S(=O)(=O)Nc2ccccc2C(=O)NN2CCOCC2)c1C	none (no result: M18AAP inhibitor, NS3 helicase inh, p97 ATPase inh, CHOP inhibitor)
C=CCSc1nc2ccccc2n1C(=O)/C=C/c1cc(OC)c(OC)c(OC)c1	CHOP inhibitor 111.0 | CHOP confirm 109.1
OC(c1cccc(OCc2ccccc2)c1)c1nnc(-c2ccccc2)o1 (centres undefined)	CHOP inhibitor 111.0 | CHOP confirm 106.0
O=[N+]([O-])c1ccc(Cl)c(/C=N/n2c(-c3ccncc3)n[nH]c2=S)c1	none
CCOc1ccc(NC(=NCc2ccc3c(c2)OCO3)SC2CC(=O)N(c3ccc(OCC)cc3)C2=O)cc1 (centres undefined)	CHOP inhibitor 97.5 | CHOP confirm inactive
CCOC(=O)c1ccc(-c2ccc(/C=C(\C#N)C(=O)NCc3cccs3)o2)cc1	CHOP inhibitor 105.0 (no result: XBP1 UPR activ, UPR CHOP act) | CHOP confirm inactive
N=C1S/C(=C\c2cn[nH]c2-c2ccc(F)cc2)C(=O)N1c1ccccc1F	CHOP inhibitor 102.8 | CHOP confirm inactive
Cc1nc(N2CCN(C)CC2)c2c(C)c(C(=O)Nc3ccc(C)c(F)c3)sc2n1	none
COC(=O)Nc1ccc(S(=O)(=O)Nc2ccc(C)cc2)cc1	none (no result: XBP1 UPR activ, UPR CHOP act)
Cc1cc2cc(C=C(C#N)C#N)c(Cl)nc2cc1C	CHOP inhibitor 97.2 | CHOP confirm inactive
C#CC(=O)N(c1cccc(OC)c1)C(C(=O)NC1CCCC1)c1cccs1 (centres undefined)	CHOP inhibitor 108 | CHOP confirm 119
O=C(Nc1nnc(-c2ccc(Cl)cc2)o1)Nc1ccccc1Cl	none
CCc1cccc2c1NC(=O)C21N2CCCC2C(C(=O)c2ccc3ccccc3c2)C12C(=O)Nc1ccccc12 (centres undefined)	none
Cc1cc(/C=N/n2cnnc2)c(C)n1-c1ccc(OCc2ccccc2F)cc1	CHOP inhibitor 110.8 | CHOP confirm 102.8
O=C1CCC(C(=O)N2CCCC2)CN1Cc1cccc(C(F)(F)F)c1 (centres undefined)	none (no result: p97 ATPase inh, CHOP inhibitor)
C=CCc1cccc(/C=N/NC(=O)CCC(=O)Nc2ccc(C)cc2)c1O	CHOP inhibitor 98 | CHOP confirm inactive
FC(F)(F)c1cccc(CN2CCC(c3cc(-c4cccs4)n[nH]3)CC2)c1	CHOP inhibitor 103.8 | CHOP confirm 94.0
Cc1cc(Cl)n2c(nc3cc(F)c(F)cc32)c1C#N	CHOP inhibitor 105.3 (no result: XBP1 UPR activ, UPR CHOP act) | CHOP confirm 123.6
Cc1cccc(NS(=O)(=O)c2ccc(C3CCCCC3)cc2)c1	CHOP inhibitor 107.4 | CHOP confirm 132.5
Cc1cccc(C)c1N1CCN(c2ccc3nnc(C(F)(F)F)n3n2)CC1	CHOP inhibitor 106 | CHOP confirm 102
CCc1c(O)nc(SCC(=O)Nc2nc3ccccc3s2)n(C2CCCCC2)c1=O	none
CC(C)Cc1ccc(C(C)C(=O)Nc2nccs2)cc1 (centres undefined)	CHOP inhibitor 96.2 | CHOP confirm 94.1
O=Nc1c(O)n(Cc2ccc(Cl)c(Cl)c2)c2ccccc12	CHOP inhibitor 106.6 | CHOP confirm inactive
Cc1ccc(NC(=O)c2ccc(NS(=O)(=O)/C=C/c3ccccc3)cc2)nc1	none (no result: p97 ATPase inh, CHOP inhibitor)
COc1ccccc1N(CC(=O)NCc1ccco1)C(=O)CCC(=O)Nc1ccccn1	none (no result: p97 ATPase inh, CHOP inhibitor)
CCOc1ccc2nc(NCCNC(=O)Nc3cccc(C)c3)c(C#N)cc2c1	CHOP inhibitor 103 | CHOP confirm inactive
COC(=O)C1=C(C(=O)c2ccccc2)C(c2ccccc2)n2nnnc2N1 (centres undefined)	none
CC(=O)c1cccc(NC(=O)COC(=O)c2ccc3c(c2)OCO3)c1	none (no result: M18AAP inhibitor, NS3 helicase inh, p97 ATPase inh, CHOP inhibitor)
Cc1c(-c2nc(N)nc(Nc3ccc(F)cc3)n2)oc2ccccc12	CHOP inhibitor 106 | CHOP confirm inactive
O=c1[nH]c(NNC(=S)NC2CCCCC2)nc2c1C1(CCCC1)Cc1ccccc1-2	CHOP inhibitor 102.9 | CHOP confirm 109.8
COc1ccc(C(C(=O)NC2CCCC2)N(C(=O)c2snc(-c3ccc(F)cc3)c2N)c2ccc(F)cc2)cc1 (centres undefined)	none
COc1cc(CNC(C)C)c(Br)cc1OC1CCCC1	none
CCCc1ccc(Oc2c(-c3ccc(O)c(C)c3O)n[nH]c2C)cc1	CHOP inhibitor 105.7 | CHOP confirm inactive
COC(=O)c1cc(NC(=O)Cn2c(=O)oc3ccccc32)cc(C(=O)OC)c1	none (no result: p97 ATPase inh, CHOP inhibitor)
C=CCOC(=O)C1=C(C)NC(SCC)=C(C#N)C1c1ccc(Cl)cc1 (centres undefined)	CHOP inhibitor 102.0 | CHOP confirm inactive
O=C(Nc1nnc(-c2ccc(Cl)cc2)o1)c1nc2ccccc2s1	CHOP inhibitor 103.5 | CHOP confirm inactive
CN(C(=O)CNC(=O)c1ccc(Br)o1)C1CCCCC1	none (no result: p97 ATPase inh, CHOP inhibitor)
COc1ccccc1NC(=S)N1CCN(c2ccccc2F)CC1	none (no result: p97 ATPase inh, CHOP inhibitor)
O=C(Nc1ccccc1)OCCOc1ccc(Br)cc1	none (no result: p97 ATPase inh, CHOP inhibitor)
O=C(CN1C(=O)COc2ccccc21)NC1CCCC1	none (no result: p97 ATPase inh, CHOP inhibitor)

Screening data from PubChem BioAssay.
